Experimental findings from ChEMBL document CHEMBL1687851, “Dolabellanes with antibacterial activity from the brown alga Dilophus spiralis” (2011) are described below.

The subject of experiment [1] is Staphylococcus aureus. Briefly: Antibacterial activity against 5 x 10^5 CFU/ml epidemic methicillin-resistant Staphylococcus aureus EMRSA-16 after 18 hrs by MTT assay. Type of experiment: functional. The conditions noted are these: EMRSA-16, 18 h. In outline:
(§1)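 Strains grown on nutrient agar 24 h at 37 °C; inoculum adjusted to 0.5 McFarland in normal saline. Compounds dissolved in DMSO, diluted in Mueller-Hinton broth to a 512 μg/mL starting concentration, then two-fold serially diluted in MHB supplemented with Mg2+ (10 mg/L) and Ca2+ (20 mg/L). Incubated 18 h at 37 °C; MIC read as lowest concentration with no visible growth, confirmed by MTT (20 min, 37 °C). Triplicates.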

The subject of experiment [2] is Staphylococcus aureus. Nature of the experiment: Antibacterial activity against 5 x 10^5 CFU/ml Staphylococcus aureus ATCC 25923 after 18 hrs by MTT assay. The conditions noted are these: ATCC 25923, 18 h.
The subject of experiment [3] is Staphylococcus aureus. Nature of the experiment: Antibacterial activity against 5 x 10^5 CFU/ml macrolide-resistant Staphylococcus aureus RN4220 expressing MsrA macrolide efflux protein after 18 hrs by MTT assay. Format: functional. Particulars: RN4220, 18 h. The method in brief: as §1
The subject of experiment [4] is Staphylococcus aureus. Briefly: Antibacterial activity against 5 x 10^5 CFU/ml epidemic methicillin-resistant Staphylococcus aureus EMRSA-15 after 18 hrs by MTT assay. Format: functional. Particulars: EMRSA-15, 18 h. In outline:
as §1
On the technique in general: Formazan colour is commonly taken as a measure of viable cells.

For experiment [5], the system named is Staphylococcus aureus. Briefly: Antibacterial activity against 5 x 10^5 CFU/ml multi-drug-resistant Staphylococcus aureus XU212 expressing TetK tetracycline efflux protein after 18 hrs by MTT assay. Format: functional. The conditions noted are these: XU212, 18 h. The method in brief: as §1
Experiment [6] deals with Staphylococcus aureus. Briefly: Antibacterial activity against 5 x 10^5 CFU/ml multi-drug-resistant Staphylococcus aureus SA1199B expressing NorA quinolone efflux protein after 18 hrs by MTT assay. Format: functional. The method in brief:
as §1

Values after ≈ are worked out from the molar mass of the structure shown.

In the case of `C=C(C)[C@H]1CC(=O)[C@]2(C)C/C=C(\C)CC/C=C(\C)CC[C@@H]12`, the minimal inhibitory concentration (MIC) (usually the smallest concentration in the dilution series that meets the test's criterion for growth inhibition) in experiment [1] is 16 µg/mL (≈ 55.9 µM); in experiment [2], greater than 128 µg/mL; in experiment [3], greater than 128 µg/mL; in experiment [4], greater than 128 µg/mL; in experiment [5] it was greater than 128 µg/mL; in experiment [6], 128 µg/mL (≈ 447 µM).

As for `C=C(C)[C@H]1CC(=O)[C@]2(C)C/C=C(/C)CC/C=C(\C)CC[C@@H]12`, the MIC in experiment [1], in experiment [2], in experiment [3], in experiment [4], in experiment [5] and in experiment [6] was greater than 128 µg/mL each time.

Turning to `C=C(C)[C@@H]1CC(=O)[C@]2(C)C/C=C(\C)CC/C=C(\C)CC[C@@H]12`, the MIC in experiment [1], in experiment [2], in experiment [3], in experiment [4], in experiment [5] and in experiment [6] was greater than 128 µg/mL throughout.

Take `C=C(C)[C@H]1CC[C@]2(C)C/C=C(\C)CC/C=C(\C)CC[C@@H]12`: the minimal inhibitory concentration (MIC) in experiment [1] was determined as 16 µg/mL (≈ 58.7 µM); in experiment [2] it was 64 µg/mL (≈ 235 µM); in experiment [3], 128 µg/mL (≈ 470 µM); in experiment [4], 128 µg/mL (≈ 470 µM); in experiment [5], 128 µg/mL (≈ 470 µM); in experiment [6] it was 128 µg/mL (≈ 470 µM).

`C=C(C)[C@H]1C[C@H](O)[C@]2(C)C/C=C(\C)CC/C=C(\C)CC[C@@H]12`: the minimal inhibitory concentration (MIC) in experiment [1] was found to be 8 µg/mL (≈ 27.7 µM); in experiment [2], 128 µg/mL (≈ 444 µM); in experiment [3], 64 µg/mL (≈ 222 µM); in experiment [4], 64 µg/mL (≈ 222 µM); in experiment [5], 64 µg/mL (≈ 222 µM); in experiment [6], 32 µg/mL (≈ 111 µM).

For `C=C(C)[C@H]1C[C@H](OC(C)=O)[C@]2(C)C/C=C(\C)CC/C=C(\C)CC[C@@H]12`, the minimal inhibitory concentration (MIC) in experiment [1], in experiment [2], in experiment [3], in experiment [4], in experiment [5] and in experiment [6] was greater than 128 µg/mL throughout.

Regarding `C=C(C)[C@H]1CC(=O)[C@]2(C)C[C@@H]3O[C@@]3(C)CC/C=C(\C)CC[C@@H]12`, the MIC in experiment [1] was greater than 128 µg/mL; in experiment [2], greater than 128 µg/mL; in experiment [3], 128 µg/mL (≈ 423 µM); in experiment [4] it was greater than 128 µg/mL; in experiment [5], greater than 128 µg/mL; in experiment [6] it was greater than 128 µg/mL.

With `C=C(C)[C@H]1CC[C@]2(C)C[C@@H]3O[C@@]3(C)CC/C=C(\C)CC[C@@H]12`, the MIC is 32 µg/mL (≈ 111 µM) in experiment [1]; greater than 128 µg/mL in experiment [2]; greater than 128 µg/mL in experiment [3]; greater than 128 µg/mL in experiment [4]; greater than 128 µg/mL in experiment [5]; greater than 128 µg/mL in experiment [6].

Take `C=C(C)[C@H]1C[C@H](OC(C)=O)[C@]2(C)C[C@@H]3O[C@@]3(C)CC/C=C(\C)CC[C@@H]12`: the minimum inhibitory concentration (MIC) in experiment [1] came to 32 µg/mL (≈ 92.3 µM); in experiment [2] it was 32 µg/mL (≈ 92.3 µM); in experiment [3] it was 64 µg/mL (≈ 185 µM); in experiment [4] it was 128 µg/mL (≈ 369 µM); in experiment [5], 128 µg/mL (≈ 369 µM); in experiment [6] it was 64 µg/mL (≈ 185 µM).

`C=C(C)[C@H]1CC(=O)[C@]2(C)C/C=C(\C)CC[C@@H]3O[C@@]3(C)CC[C@@H]12`: the minimum inhibitory concentration (MIC) in experiment [1], in experiment [2], in experiment [3], in experiment [4], in experiment [5] and in experiment [6] was greater than 128 µg/mL throughout.

As for `C=C(C)[C@H]1CC(=O)[C@]2(C)C/C=C(/C)CC[C@@H]3O[C@@]3(C)CC[C@@H]12`, the minimum inhibitory concentration (MIC) in experiment [1], in experiment [2], in experiment [3], in experiment [4], in experiment [5] and in experiment [6] was greater than 128 µg/mL each time.

Consider `C=C(C)[C@H]1CC[C@]2(C)C/C=C(\C)CC[C@@H]3O[C@@]3(C)CC[C@@H]12`, for which the minimal inhibitory concentration (MIC) was 4 µg/mL (≈ 13.9 µM) in experiment [1]; greater than 128 µg/mL in experiment [2]; greater than 128 µg/mL in experiment [3]; 128 µg/mL (≈ 444 µM) in experiment [4]; greater than 128 µg/mL in experiment [5]; greater than 128 µg/mL in experiment [6].

For the compound `C/C1=C\C[C@@]2(C)CC[C@H](C(C)(C)O)[C@@H]2CC/C(C)=C/CC1`, the MIC in experiment [1] is 8 µg/mL (≈ 27.5 µM); in experiment [2], 32 µg/mL (≈ 110 µM); in experiment [3] it was 64 µg/mL (≈ 220 µM); in experiment [4], 32 µg/mL (≈ 110 µM); in experiment [5] it was 64 µg/mL (≈ 220 µM); in experiment [6], 32 µg/mL (≈ 110 µM).

Regarding `C/C1=C\C[C@@]2(C)CC[C@@](O)(C(C)C)[C@@H]2CC/C(C)=C/CC1`, the MIC turned out to be 8 µg/mL (≈ 27.5 µM) in experiment [1]; 8 µg/mL (≈ 27.5 µM) in experiment [2]; 8 µg/mL (≈ 27.5 µM) in experiment [3]; 8 µg/mL (≈ 27.5 µM) in experiment [4]; 16 µg/mL (≈ 55.1 µM) in experiment [5]; 16 µg/mL (≈ 55.1 µM) in experiment [6].

With `C=C(C)[C@@H]1CC[C@]2(C)/C=C/[C@H](C)CC/C=C(\C)CC[C@@H]12`, the MIC in experiment [1], in experiment [2], in experiment [3], in experiment [4], in experiment [5] and in experiment [6] was greater than 128 µg/mL each time.

Take `C/C1=C\CC[C@@H](C)/C=C/[C@@]2(C)CC[C@@H](C(C)(C)O)[C@@H]2CC1`: the MIC in experiment [1] was found to be 16 µg/mL (≈ 55.1 µM); in experiment [2], 64 µg/mL (≈ 220 µM); in experiment [3] it was 64 µg/mL (≈ 220 µM); in experiment [4], 64 µg/mL (≈ 220 µM); in experiment [5], 64 µg/mL (≈ 220 µM); in experiment [6], 64 µg/mL (≈ 220 µM).

Take `CC(=O)O[C@H]1C/C(C)=C/CC[C@@H](C)/C=C/[C@@]2(C)CC[C@@H](C(C)(C)O)[C@H]12`: the MIC in experiment [1] is 64 µg/mL (≈ 184 µM); in experiment [2], greater than 128 µg/mL; in experiment [3], greater than 128 µg/mL; in experiment [4], greater than 128 µg/mL; in experiment [5] it was greater than 128 µg/mL; in experiment [6], greater than 128 µg/mL.

In the case of `C=C(C)[C@H]1C[C@@H](O)[C@]2(C)C/C=C(\C)CC/C=C(\C)CC[C@@H]12`, the minimal inhibitory concentration (MIC) in experiment [1] was 2 µg/mL (≈ 6.93 µM); in experiment [2] it was 4 µg/mL (≈ 13.9 µM); in experiment [3], 4 µg/mL (≈ 13.9 µM); in experiment [4] it was 2 µg/mL (≈ 6.93 µM); in experiment [5], 4 µg/mL (≈ 13.9 µM); in experiment [6] it was 2 µg/mL (≈ 6.93 µM).

On to `CCn1cc(C(=O)O)c(=O)c2cc(F)c(N3CCNCC3)cc21` [NORFLOXACIN], for which the minimal inhibitory concentration (MIC) amounted to 128 µg/mL (≈ 401 µM) in experiment [1]; 0.5 µg/mL (≈ 1.57 µM) in experiment [2]; 0.5 µg/mL (≈ 1.57 µM) in experiment [3]; 0.5 µg/mL (≈ 1.57 µM) in experiment [4]; 8 µg/mL (≈ 25.1 µM) in experiment [5]; 32 µg/mL (≈ 100 µM) in experiment [6].
